Key:
P388 [1] = test: In vivo antileukemic activity against P388 lymphocytic leukemia at a dose of 3.75 mg/kg administered intraperitoneally expressed as weight change of treated to control animals; format: functional, Mus musculus; conditions: route intraperitoneal
How it was run: (§1)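 P388 leukemia inoculated ip. Test drug in distilled water given ip once daily for 5 days, beginning 24 h post-inoculation; some compounds were dosed as suspensions prepared fresh daily and used immediately. Read-out is body weight change of treated animals relative to untreated controls.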

P388 [2] = test: In vivo antileukemic activity against P388 lymphocytic leukemia at a dose of 30 mg/kg administered intraperitoneally expressed as log of the number of tumor cells (cell kill); format: ADME, organism-based; set-up: dose 30 mg/kg, route intraperitoneal; conditions: mouse, ip
How it was run: (§2)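 P388 tumor inoculated ip. Drug solution in distilled water injected ip as five daily doses, starting 24 h after inoculation; some compounds were given as suspensions made fresh daily and used immediately.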

P388 [3] = test: In vivo antileukemic activity against P388 lymphocytic leukemia at a dose of 15 mg/kg administered intraperitoneally expressed as log of the number of tumor cells (cell kill); format: ADME, organism-based; set-up: dose 15 mg/kg, route intraperitoneal; conditions: mouse, ip; how it was run: as §2
P388 [4] = test: In vivo antileukemic activity against P388 lymphocytic leukemia at a dose of 30 mg/kg administered intraperitoneally expressed as weight change of treated to control animals; format: functional, Mus musculus; conditions: route intraperitoneal; how it was run: as §1
P388 [5] = test: In vivo antileukemic activity against P388 lymphocytic leukemia at a dose of 3.75 mg/kg administered intraperitoneally expressed as ratio of survival of treated compared to untreated control animals; format: functional, Mus musculus; conditions: route intraperitoneal
How it was run: (§3)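 Drug given ip as a solution in distilled water. Five daily doses, starting 24 h after ip tumor inoculation. % T/C is the survival of treated animals divided by that of untreated controls, expressed as a percent. Log cell kill (KE) is the log of tumor cell number at the end of treatment relative to the start. Weight change of treated animals is recorded relative to controls.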

P388 [6] = test: In vivo antileukemic activity against P388 lymphocytic leukemia at a dose of 30 mg/kg administered intraperitoneally expressed as ratio of survival of treated compared to untreated control animals; format: functional, Mus musculus; conditions: route intraperitoneal; how it was run: as §3
P388 [7] = test: In vivo antileukemic activity against P388 lymphocytic leukemia at a dose of 7.5 mg/kg administered intraperitoneally expressed as weight change of treated to control animals; format: functional, Mus musculus; conditions: route intraperitoneal; how it was run: as §1
P388 [8] = test: In vivo antileukemic activity against P388 lymphocytic leukemia at a dose of 7.5 mg/kg administered intraperitoneally expressed as log of the number of tumor cells (cell kill); format: ADME, organism-based; set-up: dose 7.5 mg/kg, route intraperitoneal; conditions: mouse, ip; how it was run: as §2
P388 [9] = test: In vivo antileukemic activity against P388 lymphocytic leukemia at a dose of 15 mg/kg administered intraperitoneally expressed as weight change of treated to control animals; format: functional, Mus musculus; conditions: route intraperitoneal; how it was run: as §1
P388 [10] = test: In vivo antileukemic activity against P388 lymphocytic leukemia at a dose of 7.5 mg/kg administered intraperitoneally expressed as ratio of survival of treated compared to untreated control animals; format: functional, Mus musculus; conditions: route intraperitoneal; how it was run: as §3
P388 [11] = test: In vivo antileukemic activity against P388 lymphocytic leukemia at a dose of 15 mg/kg administered intraperitoneally expressed as ratio of survival of treated compared to untreated control animals; format: functional, Mus musculus; conditions: route intraperitoneal; how it was run: as §3
P388 [12] = test: In vivo antileukemic activity against P388 lymphocytic leukemia at a dose of 3.75 mg/kg administered intraperitoneally expressed as log of the number of tumor cells (cell kill); format: ADME, organism-based; set-up: dose 3.75 mg/kg, route intraperitoneal; conditions: mouse, ip; how it was run: as §2
P388 [13] = test: In vivo antileukemic activity against P388 lymphocytic leukemia at a dose of 12.5 mg/kg administered intraperitoneally expressed as log of the number of tumor cells (cell kill); format: ADME, organism-based; set-up: dose 12.5 mg/kg, route intraperitoneal; conditions: mouse, ip; how it was run: as §2
P388 [14] = test: In vivo antileukemic activity against P388 lymphocytic leukemia at a dose of 25 mg/kg administered intraperitoneally expressed as weight change of treated to control animals; format: functional, Mus musculus; conditions: route intraperitoneal; how it was run: as §1
P388 [15] = test: In vivo antileukemic activity against P388 lymphocytic leukemia at a dose of 100 mg/kg administered intraperitoneally expressed as log of the number of tumor cells (cell kill); format: ADME, organism-based; set-up: dose 100 mg/kg, route intraperitoneal; conditions: mouse, ip; how it was run: as §2
P388 [16] = test: In vivo antileukemic activity against P388 lymphocytic leukemia at a dose of 50 mg/kg administered intraperitoneally expressed as weight change of treated to control animals; format: functional, Mus musculus; conditions: route intraperitoneal; how it was run: as §1
P388 [17] = test: In vivo antileukemic activity against P388 lymphocytic leukemia at a dose of 50 mg/kg administered intraperitoneally expressed as log of the number of tumor cells (cell kill); format: ADME, organism-based; set-up: dose 50 mg/kg, route intraperitoneal; conditions: mouse, ip; how it was run: as §2
P388 [18] = test: In vivo antileukemic activity against P388 lymphocytic leukemia at a dose of 400 mg/kg administered intraperitoneally expressed as weight change of treated to control animals; format: functional, Mus musculus; conditions: route intraperitoneal; how it was run: as §1
P388 [19] = test: In vivo antileukemic activity against P388 lymphocytic leukemia at a dose of 200 mg/kg administered intraperitoneally expressed as log of the number of tumor cells (cell kill); format: ADME, organism-based; set-up: dose 200 mg/kg, route intraperitoneal; conditions: mouse, ip; how it was run: as §2
P388 [20] = test: In vivo antileukemic activity against P388 lymphocytic leukemia at a dose of 25 mg/kg administered intraperitoneally expressed as log of the number of tumor cells (cell kill); format: ADME, organism-based; set-up: dose 25 mg/kg, route intraperitoneal; conditions: mouse, ip; how it was run: as §2
P388 [21] = test: In vivo antileukemic activity against P388 lymphocytic leukemia at a dose of 200 mg/kg administered intraperitoneally expressed as weight change of treated to control animals; format: functional, Mus musculus; conditions: route intraperitoneal; how it was run: as §1
P388 [22] = test: In vivo antileukemic activity against P388 lymphocytic leukemia at a dose of 100 mg/kg administered intraperitoneally expressed as ratio of survival of treated compared to untreated control animals; format: functional, Mus musculus; conditions: route intraperitoneal; how it was run: as §3
P388 [23] = test: In vivo antileukemic activity against P388 lymphocytic leukemia at a dose of 50 mg/kg administered intraperitoneally expressed as ratio of survival of treated compared to untreated control animals; format: functional, Mus musculus; conditions: route intraperitoneal; how it was run: as §3
P388 [24] = test: In vivo antileukemic activity against P388 lymphocytic leukemia at a dose of 12.5 mg/kg administered intraperitoneally expressed as weight change of treated to control animals; format: functional, Mus musculus; conditions: route intraperitoneal; how it was run: as §1
P388 [25] = test: In vivo antileukemic activity against P388 lymphocytic leukemia at a dose of 400 mg/kg administered intraperitoneally expressed as log of the number of tumor cells (cell kill); format: ADME, organism-based; set-up: dose 400 mg/kg, route intraperitoneal; conditions: mouse, ip; how it was run: as §2
P388 [26] = test: In vivo antileukemic activity against P388 lymphocytic leukemia at a dose of 200 mg/kg administered intraperitoneally expressed as ratio of survival of treated compared to untreated control animals; format: functional, Mus musculus; conditions: route intraperitoneal; how it was run: as §3
P388 [27] = test: In vivo antileukemic activity against P388 lymphocytic leukemia at a dose of 100 mg/kg administered intraperitoneally expressed as weight change of treated to control animals; format: functional, Mus musculus; conditions: route intraperitoneal; how it was run: as §1
P388 [28] = test: In vivo antileukemic activity against P388 lymphocytic leukemia at a dose of 400 mg/kg administered intraperitoneally expressed as ratio of survival of treated compared to untreated control animals; format: functional, Mus musculus; conditions: route intraperitoneal; how it was run: as §3
P388 [29] = test: In vivo antileukemic activity against P388 lymphocytic leukemia at a dose of 25 mg/kg administered intraperitoneally expressed as ratio of survival of treated compared to untreated control animals; format: functional, Mus musculus; conditions: route intraperitoneal; how it was run: as §3
P388 [30] = test: In vivo antileukemic activity against P388 lymphocytic leukemia at a dose of 12.5 mg/kg administered intraperitoneally expressed as ratio of survival of treated compared to untreated control animals; format: functional, Mus musculus; conditions: route intraperitoneal; how it was run: as §3
P388 [31] = test: In vivo antileukemic activity against P388 lymphocytic leukemia at a dose of 240 mg/kg administered intraperitoneally expressed as log of the number of tumor cells (cell kill); format: ADME, organism-based; set-up: dose 240 mg/kg, route intraperitoneal; conditions: mouse, ip; how it was run: as §2
P388 [32] = test: In vivo antileukemic activity against P388 lymphocytic leukemia at a dose of 240 mg/kg administered intraperitoneally expressed as ratio of survival of treated compared to untreated control animals; format: functional, Mus musculus; conditions: route intraperitoneal; how it was run: as §3
P388 [33] = test: In vivo antileukemic activity against P388 lymphocytic leukemia at a dose of 240 mg/kg administered intraperitoneally expressed as weight change of treated to control animals; format: functional, Mus musculus; conditions: route intraperitoneal; how it was run: as §1

| SMILES | KE (P388 [13]) | Weight change (P388 [14]) | KE (P388 [15]) | Weight change (P388 [16]) | KE (P388 [17]) | KE (P388 [20]) | T/C (P388 [22]) | T/C (P388 [23]) | Weight change (P388 [24]) | Weight change (P388 [27]) | T/C (P388 [29]) | T/C (P388 [30]) | further results |
| --- | --- | --- | --- | --- | --- | --- | --- | --- | --- | --- | --- | --- | --- |
| CC(C)NC(=O)OCc1cn(C)c(-c2ccccc2)c1COC(=O)NC(C)C | – | – | – | – | – | – | – | – | – | – | – | – | Weight change (P388 [1]): -0.5 g; KE (P388 [2]): 1.99; KE (P388 [3]): 2.63; Weight change (P388 [4]): -3.4 g; T/C (P388 [5]): 129%; T/C (P388 [6]): 171%; Weight change (P388 [7]): -1.9 g; KE (P388 [8]): 0.32; Weight change (P388 [9]): -3.2 g; T/C (P388 [10]): 145%; T/C (P388 [11]): 181%; KE (P388 [12]): -0.7 |
| CNC(=O)OCC1=CC[N+](C)([O-])C1COC(=O)NC (centres undefined) | 0.39 | -1.2 g | 1.7 | -1.5 g | 0.62 | -1.23 | 159% | 145% | -3.8 g | -2.1 g | 122% | 142% | Weight change (P388 [18]): -5.7 g; KE (P388 [19]): 1; Weight change (P388 [21]): -2.4 g; KE (P388 [25]): 0.34; T/C (P388 [26]): 150%; T/C (P388 [28]): 143% |
| C[N+]1([O-])CC=CC1 | – | – | – | – | – | – | – | – | – | – | – | – | KE (P388 [31]): -0.12; T/C (P388 [32]): 108%; Weight change (P388 [33]): -0.2 g |
| CC(C)NC(=O)OCC1=C(COC(=O)NC(C)C)C(C)(C)[N+](C)([O-])C1c1ccccc1 (centres undefined) | -1.54 | 0.1 g | -1.53 | 0.9 g | -1.53 | -1.64 | 107% | 107% | 2.1 g | 0.7 g | 100% | 108% | – |
| CC(C)NC(=O)OCC1=C(COC(=O)NC(C)C)C(c2ccccc2)[N+](C)([O-])C1 (centres undefined) | -1.21 | -0.1 g | -0.11 | -0.6 g | -1.16 | -1.5 | 134% | 116% | 1.6 g | -1.5 g | 109% | 115% | – |
| CC(C)NC(=O)OCC1=C(COC(=O)NC(C)C)C(c2ccccc2)N(C)C1 (centres undefined) | 0.84 | -0.9 g | 5.18 | -2 g | 0.53 | 0 | 225% | 145% | 0 g | -2.2 g | 136% | 121% | – |
